Where two headings read alike, the source gives them in different places.
Legend:
QTc = details: cited from earlier work
[1] = cited from earlier work
[2] = assay type: in vivo, human; details: for percentage of total exposure (AUC0–∞) after 7 days / percentage of total exposure (AUC0–∞) after 14 days: based on mean partial AUCs
cytochrome P450 (CYP) = details: background statement, no reference given; cited from earlier work
[3] = system: healthy Japanese subjects; experiment: Safety and tolerability; assay type: in vivo, human
How it was run: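 Double-blind, placebo-controlled single 30-min IV infusion (300 ml, in 5 % dextrose with sterile water) of test compound or placebo. Groups: 500 mg, 5 active/1 placebo; 1000 mg, 10 active/2 placebo. Safety was assessed by physical examination, chemistry, hematology, urinalysis, heart rate, blood pressure, respiratory rate, oral temperature, and monitoring of concomitant medications and adverse events, queried on all study days with non-leading questions.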

[4] = 500 mg and 1000 mg single IV infusion, range of the two dose means
[5] = 500 mg single IV infusion, healthy Japanese subjects, range of subjects, n = 5
[6] = 1000 mg single IV infusion, healthy Japanese subjects, range of subjects, n = 10

SMILES: CN[C@H]1C(=O)N[C@@H]2Cc3ccc(cc3)Oc3cc4cc(c3O[C@@H]3O[C@H](C(=O)O)[C@@H](O)[C@H](O)[C@H]3NC(=O)CCCCCCCCC(C)C)Oc3ccc(cc3Cl)[C@@H](O)[C@@H]3NC(=O)[C@H](NC(=O)[C@@H]4NC(=O)[C@@H](NC2=O)c2cc(cc(O)c2Cl)Oc2cc1ccc2O)c1ccc(O)c(c1)-c1c(O[C@H]2O[C@H](CO)[C@@H](O)[C@H](O)[C@@H]2O)cc(O)cc1[C@@H](C(=O)NCCCN(C)C)NC3=O [Dalbavancin]
- QTc prolongation (QTc): no evidence of QTc prolongation
- terminal half-life (t1/2) [1]: 2 weeks
- terminal t1/2 ([1]; studies with follow-up periods as long as 70 days): ≤ 372 h
- mean CL across two dose concentrations [2, 4]: 40.5 to 42.2 mL/h
- mean Vd across two dose concentrations [2, 4]: 11,301 to 12,182 ml
- percentage of total exposure (AUC0–∞) after 7 days ([2]; 500 mg single IV infusion): approximately 47%
- percentage of total exposure (AUC0–∞) after 14 days ([2]; 500 mg single IV infusion): ~70%
- mean AUC%extrap (percentage of AUC0–∞ obtained by extrapolation) ([2]; 500 mg single IV infusion, healthy Japanese subjects): 9.83%
- Vd, range [2, 5]: 11,412–14,205 ml
- terminal phase t1/2, range [2, 5]: 182 to 240 h
- percentage of total exposure (AUC0–∞) after 7 days ([2]; 1000 mg single IV infusion): approximately 49%
- percentage of total exposure (AUC0–∞) after 14 days ([2]; 1000 mg single IV infusion): ~73%
- mean AUC%extrap (percentage of AUC0–∞ obtained by extrapolation) ([2]; 1000 mg single IV infusion, healthy Japanese subjects): 8.34%
- CL, range [2, 6]: 34.8 to 45.8 mL/h
- Vd, range [2, 6]: 8999–13,691 ml
- terminal phase t1/2, range [2, 6]: 162 to 220 h
- CYP oxidative metabolism (cytochrome P450 (CYP)): does not undergo cytochrome P450 (CYP) oxidative metabolism
- substrate, inhibitor or inducer of CYP isozymes (cytochrome P450 (CYP)): is not a substrate, inhibitor or inducer of any known CYP-isozyme
- tolerability ([3]; 500 mg and 1000 mg as single 30-min infusions, healthy Japanese subjects): well tolerated
- serious adverse events, deaths, discontinuations due to a TEAE ([3]; 500 mg and 1000 mg single IV infusion, healthy Japanese subjects): no serious adverse event occurred
- investigator-assessed relation of dizziness to study medication ([3]; 500 mg dose group): unlikely to be related
- investigator-assessed relation of dyspepsia to study medication ([3]; 500 mg dose group): not related
- investigator-assessed relation of rash and diarrhea to study medication ([3]; 1000 mg dose group): possibly related
- subjects with at least one TEAE, percentage ([3]; Dalbavancin 500 mg single IV infusion, N = 5): 40%
- subjects with at least one TEAE, percentage ([3]; Dalbavancin 1000 mg single IV infusion, N = 10): 30%
- clinical laboratory values (chemistry, hematology, urinalysis) ([3]; any dose group, change from baseline): No clinically relevant, abnormal laboratory values were reported
- intensity of TEAEs ([3]; subjects receiving dalbavancin in both dose groups (500 mg, 1000 mg)): mild intensity
